Only some compounds are listed: those with a hit (about 1.6% of all), similar ones and a draw of the others.
Neddylation inh = inhibitors of cullin neddylation, primary screen, biochemical, TR-FRET, uHTS, NAE and Ubc12; calls only at 25 µM; hit rate 0.58% among 360,000; in the data active = inhibition above about 36%
KLK7 zymogen act = proKLK7 zymogen activators, primary screen, biochemical, fluorescence intensity. Kallikrein-7 (Homo sapiens), P49862. purified proKLK7, EDANS-DABCYL substrate fluorescence; 100% is mature enzyme control, 0% vehicle. activation, % at 7 µM. hit rate 0.9% among 370,000. AID 652039, 2013;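 active = activation above the mean of all tested compounds plus 3 SD, computed per campaign excluding outliers beyond control limits, cut at about 13% in these data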
Target sequence (P49862 whole entry, looked up): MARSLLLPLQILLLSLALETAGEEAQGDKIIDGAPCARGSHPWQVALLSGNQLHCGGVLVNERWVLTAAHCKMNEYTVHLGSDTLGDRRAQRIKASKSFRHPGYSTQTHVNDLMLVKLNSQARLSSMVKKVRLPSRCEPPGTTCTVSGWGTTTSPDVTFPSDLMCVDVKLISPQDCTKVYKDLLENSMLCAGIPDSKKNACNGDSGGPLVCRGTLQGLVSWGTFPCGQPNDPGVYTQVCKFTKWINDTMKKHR
procasp7 counter = procaspase-7 activators, primary screen, counter-screen for procaspase-3 activator project, biochemical, absorbance, HTS, human; recombinant procaspase-7, Ac-DEVD-pNA absorbance 405 nm; D23A/D198A/D206A triple mutant, cannot self-cleave; scale: DMSO 0, 5 µM enzyme 100; activation, % at 8.5 µM; hit rate 0.093% among 330,000; Caspase-7 (Homo sapiens), P55210; AID 463210, 2010;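 active = percent activation above the screen-wide mean plus 3 SD, cut at about 25% in these data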
Target sequence (P55210 whole entry D23A/D198A/D206A): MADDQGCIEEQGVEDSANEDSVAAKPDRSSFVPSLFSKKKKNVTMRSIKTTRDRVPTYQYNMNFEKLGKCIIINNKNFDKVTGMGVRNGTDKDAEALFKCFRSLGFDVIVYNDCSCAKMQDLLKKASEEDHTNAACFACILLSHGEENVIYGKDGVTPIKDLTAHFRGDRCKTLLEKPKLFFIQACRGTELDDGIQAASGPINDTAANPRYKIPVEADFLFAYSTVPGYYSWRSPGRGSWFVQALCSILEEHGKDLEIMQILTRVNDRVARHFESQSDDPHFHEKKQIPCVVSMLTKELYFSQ
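Replicates: singlicate. Assay system: Procaspase-7 triple mutant (PC-7 D3A). Signal: 405 nm absorbance of p-nitroaniline. Times: 1 h preincubation, 2 h reaction. Buffer or medium: Zinc-free HEPES pH 7.4 with 300 mM NaCl, 0.01% Triton X-100. Also added: DEVD-pNA substrate. Benchmarks: DMSO wells as 0%, DMSO with 5 µM added PC-7 as 100%.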
proCasp3 act = activators of human procaspase-3 D3A mutant, primary screen, biochemical, absorbance, PC-3 D3A mutant, single concentration; Caspase-3 (Homo sapiens), P42574; recombinant procaspase-3 D3A, Ac-DEVD-pNA absorbance 405 nm; activation, % at 8.5 µM; hit rate 0.11% among 330,000;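 active = activation above the mean of all tested compounds plus 3 SD, cut at about 21% in these data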
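Compound: 8.5 µM single point, 0.8% DMSO / Material: Autoprocessing-dead procaspase-3 D3A mutant enzyme / Timing: 1 h preincubation plus 2 h reaction at 25 °C / Medium: Zinc-free HEPES/NaCl buffer with 0.01% Triton X-100 at pH 7.4 / Technique: 405 nm absorbance of p-nitroaniline, reads at 0 and 120 min / Repeats: one well per compound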
KLK7 act conf = proKLK7 zymogen activators, confirmation, biochemical, fluorescence intensity, triplicate. hit rate 68% among 3,200. purified proKLK7, EDANS-DABCYL substrate fluorescence; scaled: vehicle 0, mature enzyme 100. shares compounds with KLK7 zymogen act. activation, % at 7 µM;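 active = activation, as change over the incubation, above the mean of all tested compounds plus 3 SD, cut at about 13% in these data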
EDANS-DABCYL int = EDANS-DABCYL substrate optical interference, artefact control for kallikrein-7 zymogen activator project, biochemical, fluorescence intensity, high throughput | hit rate 80% among 3,200 | activation, % at 7 µM | AID 686952, 2013 | no enzyme, 4 h; solvent 0%, active enzyme control 100% | shares compounds with KLK7 zymogen act;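 active = activation above the all-compound mean plus 3 SD, ignoring values outside control-based bounds, cut at about 4.8% in these data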;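 note: value is the 4 h activation minus the activation read at time zero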
K7 EDANS ctr = counter-screen for kallikrein-7 activators: EDANS-DABCYL interference, dose response; shares compounds with KLK7 zymogen act; EDANS-DABCYL peptide fluorescence interference, no enzyme; EC50, µM; hit rate 20% among 250; AID 720493;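 active = compounds that raise the fluorescence signal in this interference counterscreen, with EC50 at or below 10 µM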;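 note: intact quenched peptide substrate alone read at 355 nm excitation and 520 nm emission; signal is fluorescence gain from T0 to T4 after four hours at room temperature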
Each line names hits and unclear results; the compound was inactive in the other large screens (follow-up assays come after a bar, where shown).

O=C(NCCc1ccccc1)c1coc(=O)c(Br)c1	KLK7 zymogen act 13.5 (no result: procasp7 counter, proCasp3 act) | KLK7 act conf 32.1 | EDANS-DABCYL int 25.9 | K7 EDANS ctr inactive
O=C(O)CCN1c2cccc3cccc(c23)S1(=O)=O	KLK7 zymogen act 15.6 (not shown: Neddylation inh) | KLK7 act conf 18.7 | EDANS-DABCYL int 11.3 | K7 EDANS ctr inactive
CNc1cncc(-c2ccc(O)cc2)n1	KLK7 zymogen act 41 (not shown: Neddylation inh, procasp7 counter, proCasp3 act) | KLK7 act conf 19 | EDANS-DABCYL int 19
O=C(Nc1c(-c2ccccc2)nc2ncccn12)c1ccccc1	KLK7 zymogen act 13 (no result: Neddylation inh, procasp7 counter, proCasp3 act) | KLK7 act conf 60 | EDANS-DABCYL int 14 | K7 EDANS ctr inactive
C=CCc1cc(OC)ccc1OCCCCn1cncn1	none
CCCOc1ccccc1N1C(=O)CC(N(O)c2ccccc2)C1=O (stereo not given)	KLK7 zymogen act 47 | KLK7 act conf 29 | EDANS-DABCYL int 31
Cc1ccc2cc3cc(C(=O)NCCCN4CCCC4=O)oc3nc2c1	KLK7 zymogen act 17 (not shown: Neddylation inh) | KLK7 act conf inactive | EDANS-DABCYL int 7.5
Cc1cc(=O)oc2cc(OCC(=O)N3CCN(C(=O)c4ccco4)CC3)ccc12	none
CSc1ccc(C2NC(=O)c3ccccc3N2)cc1 (stereo not given)	KLK7 zymogen act 16.9 (not shown: Neddylation inh) | KLK7 act conf 16.7 | EDANS-DABCYL int 12.7 | K7 EDANS ctr inactive
O=C(COc1cc2oc(=O)c3c(c2cc1Cl)CCC3)NCCN1CCOCC1	none
CC(C)(C)c1ccc(C(=O)N2CCC2(C)C(=O)NS(=O)(=O)c2ccccc2Cl)cc1 (stereo not given)	none (no result: procasp7 counter, proCasp3 act)
CCOc1ccc(C(=O)NC(C(=O)N2CCC2)C(C)C)cc1 (stereo not given)	none (no result: procasp7 counter, proCasp3 act)
O=C(NCCCN1CCOCC1)c1cc2c(s1)-c1ccccc1OC2	KLK7 zymogen act 46.8 | KLK7 act conf 68.0 | EDANS-DABCYL int 65.1
CC(=O)Nc1cncc(-c2ccc(CN(C)C)cc2)n1	none (no result: procasp7 counter, proCasp3 act)
CCC(C)NC(=O)c1cc2c(=O)[nH]c3ccc(C)cc3c2s1 (stereo not given)	KLK7 zymogen act 34.7 | KLK7 act conf inactive | EDANS-DABCYL int inactive
Brc1cccc2sc(N3CCCC3)nc12	none
COc1ccc(OC)c2[nH]c(C(=O)O)cc12	none
COc1ccc(-c2coc3cc(OC(C)=O)c(OC)cc3c2=O)cc1	KLK7 zymogen act 42.9 (not shown: Neddylation inh) | KLK7 act conf 153.5 | EDANS-DABCYL int 110.6
CCOC(=O)c1nn(-c2ccc3c(c2)CCN3C(C)=O)cc1O	KLK7 zymogen act 175.1 (not shown: Neddylation inh) | KLK7 act conf inactive | EDANS-DABCYL int 19.4
CNc1cncc(-c2ccc(OCCCN(C)C)nc2)n1	KLK7 zymogen act 51 (not shown: Neddylation inh, procasp7 counter, proCasp3 act) | KLK7 act conf 59 | EDANS-DABCYL int 72
CCCC(=O)N1CCC1(C)C(=O)Nc1ccc2nccnc2c1 (stereo not given)	KLK7 zymogen act 12.6 (not shown: Neddylation inh, procasp7 counter, proCasp3 act) | KLK7 act conf inactive | EDANS-DABCYL int 8.5
COc1ccc(C(O)c2ncc(-c3ccccc3C)[nH]2)cc1 (stereo not given)	none (no result: procasp7 counter, proCasp3 act)
COc1ccc(C2C(C#N)=C(C)NC3=C2C(=O)CC(C)(C)C3)cc1 (stereo not given)	Neddylation inh active, KLK7 zymogen act 21 | KLK7 act conf 61 | EDANS-DABCYL int 66
Cc1c(CC(=O)N2CCN(C(=O)C3COc4ccccc4O3)CC2)c(=O)oc2cc(O)c(Cl)cc12 (stereo not given)	KLK7 zymogen act 89.0 | KLK7 act conf 64.0 | EDANS-DABCYL int 63.9
CCOC(=O)c1cc2c(=O)n3ccccc3nc2n(CCOC)c1=NC(=O)C(C)(C)C	none (not shown: Neddylation inh)
COc1cc2c(cc1OC)CN(CC(=O)NC(=O)NCc1ccccc1)CC2	KLK7 zymogen act 14.8 (not shown: Neddylation inh) | KLK7 act conf inactive | EDANS-DABCYL int 4.4
Cc1cc(C)cc(Oc2coc3cc(OC(=O)c4cccs4)ccc3c2=O)c1	KLK7 zymogen act 13.6 (not shown: Neddylation inh) | KLK7 act conf 23.7 | EDANS-DABCYL int 16.5 | K7 EDANS ctr inactive
O=C(Cc1nc2ccccc2[nH]1)N/N=C/c1ccccc1	none
COc1ccc(C2NC(=O)c3ccccc3N2)c(OC)c1OC (stereo not given)	KLK7 zymogen act 32.7 (not shown: Neddylation inh, procasp7 counter, proCasp3 act) | KLK7 act conf 45.2 | EDANS-DABCYL int 47.2
OC1c2cc(Cl)cc(Cl)c2N=C2CCCN21 (stereo not given)	KLK7 zymogen act 15 (not shown: Neddylation inh, procasp7 counter, proCasp3 act) | KLK7 act conf 18 | EDANS-DABCYL int 11 | K7 EDANS ctr inactive
CCNC(=S)NNC(=O)c1cc(Br)cs1	KLK7 zymogen act 13.1 | KLK7 act conf inactive | EDANS-DABCYL int 6.5
NS(=O)(=O)c1ccc(N=Cc2c(O)n(-c3nccs3)c(=O)c3ccccc23)cc1	KLK7 zymogen act 23 | KLK7 act conf 18 | EDANS-DABCYL int 20
O=C(Nc1cccc2nsnc12)c1ccc(F)cc1	none
O=S(=O)(Nc1ccc(-c2nc3cccnc3s2)cc1)c1ccccc1F	KLK7 zymogen act 99 (not shown: Neddylation inh) | KLK7 act conf 66 | EDANS-DABCYL int 73
O=C(Oc1ccc2c(=O)c(Oc3ccc4ccccc4c3)coc2c1)c1cccnc1	none (not shown: Neddylation inh)
CCS(=O)(=O)Nc1ccc(-c2nc3cccnc3s2)cc1	KLK7 zymogen act 64 (not shown: Neddylation inh) | KLK7 act conf 60 | EDANS-DABCYL int 68
CCCC(c1nnnn1C(C)(C)CC)N(Cc1ccco1)Cc1cc2ccc(OC)cc2[nH]c1=O (stereo not given)	KLK7 zymogen act 19.4 (no result: procasp7 counter, proCasp3 act) | KLK7 act conf inactive | EDANS-DABCYL int inactive
CC(=O)Nc1nc2ncccn2c1-c1ccc(C)cc1	KLK7 zymogen act 23 (no result: Neddylation inh, procasp7 counter, proCasp3 act) | KLK7 act conf 48 | EDANS-DABCYL int 50
CCOC(=O)c1cnc2c(C)cccc2c1NCc1ccco1	none
COc1ccc(NS(=O)(=O)c2cccc(C(=O)NNC(=O)c3cc(S(N)(=O)=O)ccc3OC)c2)cc1	none
CCCCNC(=O)NS(=O)(=O)c1ccc(NC(=O)CSc2nnc(-c3ccc(Cl)cc3)n2N)cc1	none (no result: Neddylation inh, procasp7 counter, proCasp3 act)
